In ChEMBL document CHEMBL1275287, “Synthesis and molluscicidal evaluation of some new pyrazole, isoxazole, pyridine, pyrimidine, 1,4-thiazine and 1,3,4-thiadiazine derivatives incorporating benzofuran moiety” (Eur J Med Chem, 2010):
Activity calls are given as the source filed them. The rule behind the calls is not given here.

Columns and labels:
Type in all cases: functional, organism-based
[1] = system: Biomphalaria alexandrina; experiment: Molluscicidal activity against Biomphalaria alexandrina at 10 ppm after 24 hrs
Method in brief: (§1)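 Field-collected snails (about 7 mm shell diameter) held in the lab 10 days before testing and fed lettuce daily. Compound dissolved with two drops Tween 20 plus 2 mL DMSO, then suspended in untreated raw Nile/canal water in aerated glass jars. Three concentrations between 1 and 10 ppm; ten snails per jar, 24 h at 25 °C. Triplicate runs; mean killed snails recorded. Controls received water with Tween 20/DMSO only.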

[2] = system: Biomphalaria alexandrina; experiment: Molluscicidal activity against Biomphalaria alexandrina at 5 ppm after 24 hrs; method in brief: as §1
[3] = system: Biomphalaria alexandrina; experiment: Molluscicidal activity against Biomphalaria alexandrina at 1 ppm after 24 hrs; method in brief: as §1

Row | SMILES | Activity [1] | Activity [2] | Activity [3]
1 | O=C(/C=C/c1cn(-c2ccccc2)nc1-c1cc2ccccc2o1)c1cc2ccccc2o1 | Active | Active | inactive
2 | C(=C1/Sc2nncn2N=C1c1cc2ccccc2o1)/c1cn(-c2ccccc2)nc1-c1cc2ccccc2o1 | Active | Active | inactive
3 | O=C(Nc1ccc([N+](=O)[O-])cc1Cl)c1cc(Cl)ccc1O | Active | Active | Active
4 | C(=C1/Sc2ccccc2N=C1c1cc2ccccc2o1)/c1cn(-c2ccccc2)nc1-c1cc2ccccc2o1 | inactive | inactive | inactive
5 | Cc1cn2c(nc1=O)S/C(=C\c1cn(-c3ccccc3)nc1-c1cc3ccccc3o1)C(c1cc3ccccc3o1)=N2 | inactive | inactive | inactive
6 | S=C1N=C(c2cn(-c3ccccc3)nc2-c2cc3ccccc3o2)CC(c2cc3ccccc3o2)N1 (stereo unspecified) | inactive | inactive | inactive
7 | c1ccc(-n2cc(C3CC(c4cc5ccccc5o4)=NO3)c(-c3cc4ccccc4o3)n2)cc1 (stereo unspecified) | inactive | inactive | inactive
8 | O=C(c1cc2ccccc2o1)C(Br)C(Br)c1cn(-c2ccccc2)nc1-c1cc2ccccc2o1 (stereo unspecified) | inactive | inactive | inactive
9 | O=C(/C(Br)=C/c1cn(-c2ccccc2)nc1-c1cc2ccccc2o1)c1cc2ccccc2o1 | inactive | inactive | inactive
10 | NC(=S)N1N=C(c2cc3ccccc3o2)CC1c1cn(-c2ccccc2)nc1-c1cc2ccccc2o1 (stereo unspecified) | inactive | inactive | inactive
11 | N#Cc1c(-c2cn(-c3ccccc3)nc2-c2cc3ccccc3o2)cc(-c2cc3ccccc3o2)nc1N | Active | Active | inactive
12 | c1ccc(-n2cc(C3CC(c4cc5ccccc5o4)=NN3)c(-c3cc4ccccc4o3)n2)cc1 (stereo unspecified) | Active | Active | inactive
